The list is not random: actives were taken first. Their share in the collection is about 3%.
UBC13 inh – blocks human UBC13 polyubiquitin chain formation; inhibition, % at 20 µM; 330,000 compounds, 0.47% hits; TR-FRET; in the data active = inhibition above about 45%, passing the limit was not always enough
SENP6 block – inhibitors of human SENP6 protease; Q9GZR1; Recombinant SENP6 catalytic domain, aminoluciferin luminescence; inhibition, % at 10 µM; 330,000 compounds, 1.8% hits; AID 2599;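 active = inhibition above about 50% at the single tested dose, limit read from the data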;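 also: plate controls were DMSO wells with enzyme for no effect and DMSO wells lacking enzyme for full effect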
SENP8 block-1 – SENP8 (human) protease inhibition; 360,000 compounds, 0.64% hits; Q96LD8; recombinant SENP8, Nedd8 substrate fluorescence; inhibition, % at 20 µM; AID 602440; in the data active = inhibition mostly above about 40%, no sharp cut-off; inactive = mostly below about 27%
Apaf1 inhib – human Apaf-1 inhibition; O14727; inhibition, % at 20 µM; 330,000 compounds, 0.71% hits; reconstituted apoptosome caspase-3 activity, DEVD-Rh110 fluorescence; active = inhibition of at least 40% at 20 µM;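 also: plate controls were DMSO wells for no effect and DEVD-CHO caspase inhibitor wells for full effect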
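Medium: Hepes buffer, pH 7.5 / System: biochemical Apaf-1 apoptosome reconstitution / Measured by: Rh110 fluorescence, excitation 480 nm, emission 540 nm / Times: compound with Apaf-1, dATP, procaspase-3 30 min, then 50 min reaction, room temperature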
SENP8 block-2 – blocks the human protease SENP8; Q96LD8; purified SENP8, Z-RLRGG-aminoluciferin cleavage, luminescence; inhibition, % at 10 µM; 330,000 compounds, 1.2% hits; in the data active = inhibition above about 50%
SENP7 block – SENP7 protease inhibition; Q9BQF6; recombinant SENP7, Z-RLRGG-aminoluciferin luminescence, 40 min; inhibition, % at 5 µM; 330,000 compounds, 1.5% hits;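 active = inhibition above about 50% at the single test dose, limit read from the data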;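 also: plate controls were DMSO with enzyme for no effect and no enzyme buffer wells for full effect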
SENP8 confirm – human SENP8 inhibition, confirmed. shares compounds with SENP7 block. Recombinant SENP8, Z-RLRGG-aminoluciferin luminescence, 60 min. inhibition, % at 12.5 µM. 6,200 compounds, 40% hits. AID 488912;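 active = mean inhibition across replicates above about 50%, limit read from the data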
SENP6 conf – human SENP6 inhibition, confirmed; shares compounds with SENP7 block; AID 488915; inhibition, % at 12.5 µM; recombinant SENP6, Z-RLRGG-aminoluciferin luminescence; 6,200 compounds, 58% hits
SENP7 confirm – human SENP7 inhibition, confirmed | recombinant SENP7, Z-RLRGG-aminoluciferin luminescence, 40 min | inhibition, % at 12.5 µM | shares compounds with SENP7 block | AID 488917 | 6,200 compounds, 69% hits
Casp3 select – caspase-3 inhibition (SENP selectivity assay); shares compounds with SENP7 block; purified caspase-3, Z-DEVD-aminoluciferin luminescence, 60 min; inhibition, % at 12.5 µM; 6,200 compounds, 60% hits;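 active = mean inhibition above about 50%, limit read from the data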;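 also: plate controls were enzyme with DMSO for no effect and wells without caspase-3 for full effect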
Luc interf – counter-screen for SENP inhibitors: luminescence interference; shares compounds with SENP7 block; 6,200 compounds, 39% hits; inhibition, % at 12.5 µM; Pre-incubated SENP8/Z-RLRGG-aminoluciferin, luciferase luminescence interference; AID 488919;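 active = mean inhibition above about 50% when retested at one dose, limit read from the data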;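 also: plate controls were DMSO wells with completed reaction for no effect and substrate without enzyme for full effect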
Starred values were filed as active, the others as inactive; · = no result shown.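 The calls were made as follows, unless noted: active = mean inhibition above about 50% in the one-dose retest (limit read from the data); inactive = the rest.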

SMILES	UBC13 inh	SENP6 block	SENP8 block-1	Apaf1 inhib	SENP8 block-2	SENP7 block	SENP8 confirm	SENP6 conf	SENP7 confirm	Casp3 select	Luc interf
C#CCOCCOCCOCCNc1nc(N2CCN(C(=O)[C@H](CCCCN)n3cc(CN)nn3)CC2)nc(N2CCN(C(=O)[C@H](CCC(=O)O)n3cc(CN)nn3)CC2)n1	39	15	-4	11	5	4	·	·	·	·	·
CC(C)N(CCCNC(=O)Cn1c(=O)c2cccn2c2ccc(F)cc21)Cc1ccccc1	9	-14	-6	12	-1	61*	10	7	-5	0	-2
Cn1c2ccccc2c(=O)c2cc(C#CC3=CCCCC3)ccc21	-9	39	-498	7	28	0	·	·	·	·	·
NC(=O)c1cccc(Nc2nc(C(N)COCc3ccccc3)cs2)n1 (centres undefined)	·	·	-2	·	·	·	·	·	·	·	·
O=c1c2ccccc2on1-c1ccccc1	·	·	-17	·	·	·	·	·	·	·	·
COc1ccc(S(=O)(=O)N2CCN(C(=O)COc3ccc(C)c(C)c3)CC2)cc1OC	-7	-3	11	1	-8	8	·	·	·	·	·
O=C(O)c1ccc(N/N=C/c2ccc(-c3ccc(Cl)cc3Cl)o2)cc1	17	22	-365	5	12	8	·	·	·	·	·
O=C(O)c1ccc(/C=N/Nc2ccc(Cl)nn2)cc1	-8	72*	17	7	65*	76*	19	26	20	81*	10
CCc1ccc(-c2csc(NC(=O)C3=COCCO3)n2)cc1	-5	60*	-8	15	36	30	37	32	73*	16	7
O=C(CN(C(=O)CCC(=O)Nc1ccccn1)c1ccc2c(c1)OCO2)NCc1ccc(F)cc1	3	4	4	-3	12	-7	·	·	·	·	·
O=C(O)/C=C/c1cccc(NC(=O)c2ccccc2)c1	-1	72*	19	-19	48	69*	69*	66*	90*	91*	71*
CCc1nc(SCC(=O)NC2CCCC2)c2oc3ccccc3c2n1	4	-20	2	4	-8	-2	·	·	·	·	·
COc1ccc(C(CCN2CCN(c3ccccc3)CC2)c2c(OC)cc(OC)c3c(-c4ccccc4)cc(=O)oc23)cc1 (centres undefined)	-2	1	-76	16	8	6	·	·	·	·	·
O=C(Nc1ccc2c(c1)oc1ccccc12)c1ccc2c(c1)OCO2	-4	26	-17	4	10	61*	-6	7	7	4	3
O=C1c2ccccc2C(=O)N1/N=C/c1ccc(O)c(O)c1	-21	66*	12	11	51*	46	6	41	82*	70*	64*
Cc1cc(C)cc(OCC(=O)Nc2ccc(N3CCCCC3)cc2)c1	-6	2	6	11	9	1	·	·	·	·	·
CCOc1ccc2oc(C(=O)Nc3ccc4c(c3)OCO4)c(C)c2c1	6	73*	-31	21	65*	62*	63*	4	86*	53*	38
O=C(O)c1cccc(Nc2ccc([N+](=O)[O-])cn2)c1	-5	91*	14	-16	90*	93*	92*	92*	101*	83*	93*
Cc1cc(=O)oc2c3c(cc(OCC(=O)N[C@@H](CC(C)C)C(=O)O)c12)OC(C)(C)CC3	8	6	-282	9	-3	-7	·	·	·	·	·
O=C(Nc1ccc(F)c(F)c1)c1ccc2c(c1)OCO2	4	71*	5	4	67*	-5	73*	74*	91*	76*	48
COc1ccc(CCC(=O)Nc2sccc2C#N)cc1	2	86*	·	-1	80*	87*	84*	85*	98*	89*	59*
O=C(Nc1nc2ccsc2c(=O)s1)c1ccc(F)cc1	-3	96*	-83	-11	94*	100*	37	93*	47	56*	18
COc1ccc(C(=O)COc2ccc(F)cc2)c(O)c1C	-2	5	10	-8	7	-2	·	·	·	·	·
COc1ccc(NC(=O)c2noc3c2CCC3)cc1	9	22	18	2	71*	81*	11	77*	93*	90*	79*
O=C(CC[C@H]1O[C@@H](n2ccc(=O)[nH]c2=O)[C@H](O)[C@@H]1O)NCc1ccc2c(c1)OCO2	·	·	20	·	·	·	·	·	·	·	·
SMILES	UBC13 inh	SENP6 block	SENP8 block-1	Apaf1 inhib	SENP8 block-2	SENP7 block	SENP8 confirm	SENP6 conf	SENP7 confirm	Casp3 select	Luc interf
O=C1c2cccc3c2C2(O)c4c1cccc4C(=O)c1cccc(c12)C3=O	·	·	6	·	·	·	·	·	·	·	·
O=C(NNC(=O)c1cnccn1)c1cccc([N+](=O)[O-])c1	-9	3	20	-2	-7	10	·	·	·	·	·
CC(=O)c1ccc(NC(=O)CSc2nnc(NC(=O)c3ccco3)s2)cc1	1	55*	-23	-8	55*	47	9	10	15	13	7
CCCCc1ccc(-c2ccc(C)cc2O)nc1	19	14	27	11	53*	72*	19	30	30	42	18
CCOC(=O)c1c(NC(=O)COC(=O)Cc2c[nH]c3ccccc23)sc(C(=O)N(C)C)c1C	-7	-11	-6	25	-17	-3	·	·	·	·	·
CCOc1ccc(NC(=O)c2ccncc2)cc1	-6	60*	16	2	-10	-3	3	-2	10	16	6
CC(CC(=O)Nc1ccc(S(=O)(=O)N2CCOCC2)cc1)c1ccccc1 (centres undefined)	-12	-5	15	-2	3	7	·	·	·	·	·
COc1ccc(NC(=O)C2(C)Cc3c(-c4ccc(C(N)=O)cc4)ccnc3O2)cc1OC (centres undefined)	·	·	13	·	·	·	·	·	·	·	·
O=C1NC(c2ccc(Br)cc2)Nc2sc3c(c21)CCC3 (centres undefined)	8	-6	-237	26	0	5	·	·	·	·	·
CCOc1ccc(NC(=O)Nc2ccc(NC(C)=O)cc2)cc1	-10	-8	9	10	-2	2	·	·	·	·	·

Assay outcomes: PubChem, Sanford-Burnham Center for Chemical Genomics
